# According to PMC12443483 (Journal of the American Chemical Society, 2025):
# Several values for one entry are separate records, joined by “and”; a condition that tells them apart may be missing. Equal entries are not always repeated.
# Experiments:
# [1] = Photophysical characterization by absorption and fluorescence spectroscopy; assay type: physicochemical; conditions: for Absorbance λabs (maximum absorption wavelength) / Emission λem (maximum emission wavelength) / ε (molar absorption coefficient at maximum absorption wavelength): 25 μM probe in CH3CN/PBS pH 7.4; for Stokes Shift: difference between λabs and λem, CH3CN/PBS pH 7.4
# Method in brief: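 Probe at 25 μM final in CH3CN/PBS (50:50 v/v), pH 7.4. Absorption and emission spectra were recorded, with excitation at each probe's absorption maximum. ε was taken at the absorption maximum, and Stokes shift as the absorption–emission maximum difference. Quantum yield (error limit ±5) was measured in this mixture and also in CH3CN.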
# [2] = Polarity sensitivity: emission across solvents with varying dielectric constants; assay type: physicochemical; conditions: for Polarity sensitivity: λem versus solvent dielectric constant; for Emission wavelength range (solvatochromism): depending on solvent polarity
# [3] = Viscosity sensitivity: fluorescence in ethylene glycol/glycerol mixtures; assay type: physicochemical; conditions: EG/G mixtures 16 to 851 cP; for Viscosity sensitivity χ2: second-order polynomial regression, 25 μM probe
# Method in brief: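 Fluorescence was measured in ethylene glycol/glycerol mixtures spanning 16–851 cP; the two solvents were chosen for closely matched dielectric constants, to minimise polarity effects. χ2 was derived from second-order polynomial regression of intensity against viscosity.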
# [4] = Temperature dependence of fluorescence in methanol/glycerol mixtures; assay type: physicochemical
# Method in brief: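 Fluorescence of 25 μM probe was measured in methanol/glycerol mixtures of varying viscosity at 25 and 42 °C. Fluorescence fold change was plotted against viscosity.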
# [5] = biological target: T1, αS fibrils (Homo sapiens, UniProt P37840); assay: Turn-on fluorescence upon binding to αS fibrils; conditions: for Brightness increase upon binding to αS fibrils / Emission wavelength upon binding to αS fibrils: 10 μM probe, 50 μM αS fibrils; for Fluorescence lifetime (τ) upon binding to αS fibrils: bound to αS fibrils
# Method in brief: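 Emission spectra of 10 μM probe were recorded with 50 μM αS monomer or fibrils. Samples were also photographed under a 365 nm hand-held UV lamp.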
# [6] = biological target: T1, αS fibrils; assay: Binding affinity; conditions: for Kd: read-out: Dissociation constant (Kd), probe 10 nM–10 μM with 100 μM αS fibrils
# [7] = tested on: tau fibrils; assay: Amyloid selectivity: turn-on with αS fibrils relative to tau fibrils; assay type: binding; conditions: 1 μM probe
# [8] = tested on: Aβ1–42 fibrils; assay: Amyloid selectivity: turn-on with αS fibrils relative to Aβ1–42 fibrils; assay type: binding; conditions: 1 μM probe
# [9] = biological target: T1, αS fibrils; assay: Competition binding studies with ThT, Ex6 and BF2846 on αS fibrils; conditions: for Competition with ThT: some ThT emission remained at saturating concentrations
# [10] = biological target: T1, αS fibrils; assay: Concentration-dependent binding λem and local dielectric constant on αS fibrils; conditions: for Dielectric constant of local environment of probe bound to αS fibrils: calculated from fits of λem in solvents, 581 nm for 3c, 617 nm for 4a
# [11] = biological target: PDD-derived AFs (Homo sapiens, UniProt P37840); assay: Fluorescence with amplified fibrils; assay type: binding; conditions: 1 μM probe, 1 μM AFs, average of three PDD patients
# Method in brief: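 Probe (1 μM) was mixed with amplified fibrils (1 μM) or brain lysates from three PDD patients, and the averages are shown. Ex/Em was set per probe: 463/580 or 484/620 nm, with ThT reference at 450/482 nm. Fold change is after subtracting free probe fluorescence in PBS. Error bars are SD of 3 measurements.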
# [12] = biological target: αS (Homo sapiens, UniProt P37840); assay: Monitoring αS aggregation over prolonged agitation; assay type: biochemical; conditions: PBS buffer, 37 °C; for Detection of early αS aggregation species (misfolding, oligomers/protofibrils): 0–40 hours
# [13] = biological target: αS monomer (Homo sapiens, UniProt P37840); assay: Fluorescence with TMAO-induced αS misfolding/oligomers; assay type: biochemical
# Method in brief: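 Monomeric αS (50 μM) was exposed to trimethylamine N-oxide at 2, 4 or 6 M to induce misfolding or oligomers, then probe fluorescence was read. Fold change is relative to free probe in Tris buffer containing the same TMAO concentration.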
# [14] = tested on: αS/pLK condensates; assay: CLSM staining of αS/pLK LLPS condensates relative to αS fibrils; conditions: αS 100 μM / pLK 0.25 mg/mL, LLPS buffer
# Method in brief: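 Condensates of αS (100 μM) and poly-L-lysine (0.25 mg/mL), doped with 5% Acd-labelled αS (position 94) and 5% FITC-poly-L-lysine, stained and imaged by confocal microscopy. Channels: Acd 430–480 nm (Ex 405 nm); FITC 500–540 nm; probe Ex 561 nm, Em 570–620 or 630–680 nm. Probe intensity in condensates was divided by that with αS fibrils. Buffer: HEPES/NaCl/TCEP pH 7.4 with 15% PEG-8000, room temperature. SD of >3 measurements.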
# [15] = tested on: αS/Tau0N4R condensates; assay: CLSM staining of αS/tau condensates relative to αS fibrils; conditions: 80 μM αS / 40 μM tau, LLPS buffer
# [16] = biological target: Tau0N4R condensates (Homo sapiens, UniProt P10636); assay: CLSM staining of Tau0N4R condensates with and without αS; conditions: 40 μM Tau0N4R without αS, 630–680 nm channel
# Sequence of Tau0N4R condensates (Homo sapiens, UniProt P10636) (P10636 2-383 isoform P10636-6): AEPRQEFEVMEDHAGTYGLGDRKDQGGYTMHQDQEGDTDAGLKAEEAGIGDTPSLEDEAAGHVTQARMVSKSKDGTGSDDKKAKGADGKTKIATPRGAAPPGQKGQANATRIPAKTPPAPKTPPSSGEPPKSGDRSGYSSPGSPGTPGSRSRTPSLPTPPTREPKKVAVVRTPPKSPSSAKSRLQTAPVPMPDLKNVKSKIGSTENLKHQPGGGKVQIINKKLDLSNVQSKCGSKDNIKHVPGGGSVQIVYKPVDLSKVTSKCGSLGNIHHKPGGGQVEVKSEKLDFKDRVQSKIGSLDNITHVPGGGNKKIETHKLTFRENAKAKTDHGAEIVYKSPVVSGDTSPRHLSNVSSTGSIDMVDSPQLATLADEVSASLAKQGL
# Method in brief: (§1)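 Confocal imaging of 40 μM Tau0N4R condensates, with or without 80 μM αS, doped with 5% AF488-labelled Tau0N4R. Buffer: 20 mM HEPES, 150 mM NaCl, 1 mM TCEP, pH 7.4, 15% PEG-8000, room temperature. Probe read at Ex 561 nm, Em 630–680 nm; AF488-tau at Ex 488 nm, Em 500–540 nm. Error bars are SD of >3 measurements.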
# [17] = tested on: Tau0N4R condensates; assay: as above; conditions: 40 μM Tau0N4R with or without 80 μM αS
# Method in brief: as §1
# [18] = 2 M TMAO, 50 μM αS monomer, 10 μM probe
# [19] = 4 M TMAO, 50 μM αS monomer, 10 μM probe
# [20] = 6 M TMAO, 50 μM αS monomer, 10 μM probe
Structure (SMILES),Absorbance λabs (maximum absorption wavelength) [1] [nm],Emission λem (maximum emission wavelength) [1] [nm],ε (molar absorption coefficient at maximum absorption wavelength) [1] [M⁻¹ cm⁻¹],"Fluorescence QY ([1]; CH3CN/PBS pH 7.4, 25 μM) [%]",Stokes Shift [1] [nm],Fluorescence QY ([1]; in CH3CN),Polarity sensitivity [2],Fluorescence intensity change with viscosity [3],Viscosity sensitivity χ2 [3],Fluorescence change between 25 °C and 42 °C [4] [fold],Emission wavelength range (solvatochromism) [2],Brightness increase upon binding to αS fibrils [5] [fold],Emission wavelength upon binding to αS fibrils [5] [nm],Fluorescence lifetime (τ) upon binding to αS fibrils [5] [ns],Kd [6] [µM],Turn-on for αS fibrils relative to tau fibrils [7] [fold],Turn-on for αS fibrils relative to Aβ1–42 fibrils [8] [fold],Fluorescence with PDD-derived AFs compared to unamplified lysate [11],Staining efficiency: probe intensity ratio αS/pLK condensates to αS fibrils [14] [fold],Staining: probe intensity ratio αS/Tau condensates to αS fibrils [15] [fold],other results
Cc1c(C)n2c(/C=C/c3ccc(N)cc3)c(C)c(=O)n2c1=O [3a],385,583,30800,0.7,198,1.5%,26.7,5.4 fold,1.0 ×10^−3,2.14,–,–,–,–,–,–,–,–,–,–,–
CNc1ccc(/C=C/c2c(C)c(=O)n3c(=O)c(C)c(C)n23)cc1 [3b],399,591,26400,0.5,192,2.0%,30.7,4.68 fold,0.7 ×10^−3,–,486–640 nm,–,–,–,–,–,–,–,–,–,–
Cc1c(C)n2c(/C=C/c3ccc(N(C)C)cc3)c(C)c(=O)n2c1=O [3c],418,604,30400,0.5,186,7.3 ± 0.3% and 7.3%,32.1,3.82 fold,0.6 ×10^−3,2.48,–,476,580,2.27,1.45 ± 0.43,2.8,5.2,2.4 fold,0.68,0.37,"Displacement of probe fluorescence by BF2846 (Site B binder) [9]: partially displaced; Displacement of probe fluorescence by Ex6 (Site A binder) [9]: not displaced; Competition with ThT [9]: competed with the promiscuous binder ThT; λem as probe concentration increased ([10]; bound to αS fibrils): 575 to 581 nm; λem shift as concentration increased ([10]; bound to αS fibrils): 6 nm; Dielectric constant of local environment of probe bound to αS fibrils [10]: 35.9; Detection of early αS aggregation species (misfolding, oligomers/protofibrils) [12]: unable to detect changes within 20 h; λem with αS/TMAO ([13]; 4 M TMAO): 566 nm; λem with αS/TMAO ([13]; 6 M TMAO): 560 nm"
Cc1c(C)n2c(/C=C/C=C/c3ccc(N(C)C)cc3)c(C)c(=O)n2c1=O [4a],436,640,36700,0.6,204,13.5%,~ 31.5,around 3 fold,–,–,486–640 nm,383,620,1.27,0.42 ± 0.25,11,15,2.6 fold,1.11,1.12,"λem shift ([2]; across solvents with dielectric constants from 2.38 to 8.93): 64 nm; Affinity relative to 3c ([6]; Kd ratio 3c/4a): 3.5 times; Displacement of probe fluorescence by BF2846 (Site B binder) [9]: not affected; Displacement of probe fluorescence by Ex6 (Site A binder) [9]: not affected; Competition with ThT [9]: competed with the promiscuous binder ThT; λem as probe concentration increased ([10]; bound to αS fibrils): 617 to 618 nm; Dielectric constant of local environment of probe bound to αS fibrils [10]: 27.6; Increase in fluorescence intensity within 20 hours of αS aggregation ([12]; agitation): 15 fold; λem with αS/TMAO ([13]; 2 M TMAO): 604 nm; Sensitivity (turn-on) relative to 3c [13, 18]: 2.2 fold; Sensitivity (turn-on) relative to ThT [13, 18]: 3.1 fold; λem with αS/TMAO ([13]; 4 M TMAO): 606 nm; Sensitivity (turn-on) relative to 3c [13, 19]: 2.9 fold; Sensitivity (turn-on) relative to ThT [13, 19]: 5.2 fold; λem with αS/TMAO ([13]; 6 M TMAO): 601 nm; Turn-on relative to 2a (so in the source) [13, 20]: 1.2 fold; Turn-on relative to ThT [13, 20]: 1.5 fold; Staining of tau-only condensates [16]: minimal staining; Fluorescence in αS-containing tau condensates compared to tau-only condensates [17]: 3.8 fold"
"Cc1ccc2c(c1)sc(-c1ccc(N(C)C)cc1)[n+]2C [ThT, Thioflavin-T, reference compound]",–,–,–,–,–,–,–,–,–,–,–,–,–,–,–,–,–,failed to distinguish AFs from lysate,0.15,0.34,"Detection of early αS aggregation species (misfolding, oligomers/protofibrils) [12]: only tracking mature fibrils"
